# What was measured:
# Format in all cases: functional
# Details in all cases: read-out: Activity
# A498 = test: Cytotoxicity against human A498 cells assessed as cell growth at 10 uM
# In short: (§1)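 Single-dose NCI-60 screen at 10 µM. Cells were grown in RPMI 1640 with 5% FBS and 2 mM L-glutamine, then treated for 48 h at 37 °C. Protein was measured by SRB staining with absorbance at 515 nm. Percentage growth was recorded, and inhibition percentage was calculated as 100 minus growth percentage.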
# NCI-H522 = test: Cytotoxicity against human NCI-H522 cells assessed as cell growth at 10 uM
# In short: (§2)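 NCI-60 screen: cells grown in RPMI 1640 with 5% FBS and 2 mM L-glutamine, plated at 5000–40,000 cells/well according to doubling time, and preincubated 24 h at 37 °C, 5% CO2. The single 10 µM dose (DMSO stock) was added, then incubated 48 h. Cells were TCA-fixed and stained with 0.4% SRB, read at 515 nm, and growth % calculated against time-zero and control plates.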
# ACHN = test: Cytotoxicity against human ACHN cells assessed as cell growth at 10 uM; in short: as §1
# HOP-92 = test: Cytotoxicity against human HOP92 cells assessed as cell growth at 10 uM; in short: as §1
# SW-620 = test: Cytotoxicity against human SW620 cells assessed as cell growth at 10 uM; in short: as §2
# RXF 393 = test: Cytotoxicity against human RXF393 cells assessed as cell growth at 10 uM; in short: as §2
# SK-MEL-28 = test: Cytotoxicity against human SK-MEL-28 cells assessed as cell growth at 10 uM; in short: as §2
# [1] = Cytotoxicity against human Hs 578T cells assessed as cell growth at 10 uM; in short: as §1
# BT-549 = test: Cytotoxicity against human BT549 cells assessed as cell growth at 10 uM; in short: as §1
# MCF7 = test: Cytotoxicity against human MCF7 cells assessed as cell growth at 10 uM; in short: as §2
# MDA-MB-231 = test: Cytotoxicity against human MDA-MB-231 cells assessed as cell growth at 10 uM; in short: as §2
# HT-29 = test: Cytotoxicity against human HT-29 cells assessed as cell growth at 10 uM; in short: as §1
# SR = test: Cytotoxicity against human SR cells assessed as cell growth at 10 uM; in short: as §2
# OVCAR-3 = test: Cytotoxicity against human OVCAR-3 cells assessed as cell growth at 10 uM; in short: as §2
# SK-MEL-5 = test: Cytotoxicity against human SK-MEL-5 cells assessed as cell growth at 10 uM; in short: as §2
# HL-60(TB) = test: Cytotoxicity against human HL-60(TB) cells assessed as cell growth at 10 uM
# In short: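 NCI 60-cell panel screen at a single concentration of 10 µM. Cells are grown in RPMI 1640 with 5% FBS and 2 mM L-glutamine and read by SRB protein staining at 515 nm. Percent growth is measured relative to time-zero and untreated controls; inhibition % is 100 minus growth %.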
# OVCAR-5 = test: Cytotoxicity against human OVCAR5 cells assessed as cell growth at 10 uM; in short: as §2
# M14 = test: Cytotoxicity against human M14 cells assessed as cell growth at 10 uM; in short: as §2
# OVCAR-8 = test: Cytotoxicity against human OVCAR8 cells assessed as cell growth at 10 uM; in short: as §2
# SF-539 = test: Cytotoxicity against human SF539 cells assessed as cell growth at 10 uM; in short: as §2
# NCI-H226 = test: Cytotoxicity against human NCI-H226 cells assessed as cell growth at 10 uM; in short: as §2
# U-251 = test: Cytotoxicity against human U251 cells assessed as cell growth at 10 uM; in short: as §2
# 786-0 = test: Cytotoxicity against human 786-0 cells assessed as cell growth at 10 uM; in short: as §1
# OVCAR-4 = test: Cytotoxicity against human OVCAR4 cells assessed as cell growth at 10 uM; in short: as §2
# DU-145 = test: Cytotoxicity against human DU145 cells assessed as cell growth at 10 uM; in short: as §1
# UACC-257 = test: Cytotoxicity against human UACC257 cells assessed as cell growth at 10 uM; in short: as §2
# UACC-62 = test: Cytotoxicity against human UACC62 cells assessed as cell growth at 10 uM; in short: as §2
# NCI-H460 = test: Cytotoxicity against human NCI-H460 cells assessed as cell growth at 10 uM; in short: as §2
# UO-31 = test: Cytotoxicity against human UO31 cells assessed as cell growth at 10 uM; in short: as §2
# NCI-H23 = test: Cytotoxicity against human NCI-H23 cells assessed as cell growth at 10 uM; in short: as §2
# COLO 205 = test: Cytotoxicity against human COLO205 cells assessed as cell growth at 10 uM; in short: as §1
smiles,measurement,setting,value
Cc1cc(O)cc(-c2nn(CC#N)cc2-c2ccnc(-c3ccccc3)c2)c1,growth at 10 µM,A498,84.3%
same,growth at 10 µM,NCI-H522,57.2%
same,growth at 10 µM,ACHN,74.4%
same,growth at 10 µM,HOP-92,57.3%
same,growth at 10 µM,SW-620,87.6%
same,growth at 10 µM,RXF 393,151%
same,growth at 10 µM,SK-MEL-28,85.2%
same,growth at 10 µM,[1],84.6%
same,growth at 10 µM,BT-549,93.5%
same,growth at 10 µM,MCF7,53.8%
same,growth at 10 µM,MDA-MB-231,80.7%
same,growth at 10 µM,HT-29,61.9%
same,growth at 10 µM,SR,80.3%
same,growth at 10 µM,OVCAR-3,107%
same,growth at 10 µM,SK-MEL-5,75.4%
same,growth at 10 µM,HL-60(TB),78.4%
same,growth at 10 µM,OVCAR-5,93.2%
same,growth at 10 µM,M14,81.3%
same,growth at 10 µM,OVCAR-8,70.2%
same,growth at 10 µM,SF-539,83.5%
same,growth at 10 µM,NCI-H226,77.7%
same,growth at 10 µM,U-251,87.4%
same,growth at 10 µM,786-0,67%
same,growth at 10 µM,OVCAR-4,77.7%
same,growth at 10 µM,DU-145,103%
same,growth at 10 µM,UACC-257,95.6%
same,growth at 10 µM,UACC-62,59.8%
same,growth at 10 µM,NCI-H460,93.3%
same,growth at 10 µM,UO-31,64.5%
same,growth at 10 µM,NCI-H23,93.5%
same,growth at 10 µM,COLO 205,108%
